Results published in ChEMBL document CHEMBL3867488 (ACS Med Chem Lett, 2016).

Assays:
[1] = Plasma concentration in cynomolgus monkey at 1 mg/kg, po qd administered via gavage for 14 days measured after 5 hrs of last-dose by LC/MS/MS analysis; format: ADME, organism-based, Macaca fascicularis
Summary of the method: (§1)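 Cynomolgus monkeys dosed daily for 14 days. On day 14, plasma drug concentration was taken 5 h post-dose. Plasma triglycerides were expressed as % elevation over baseline, with significance tested by ANOVA (p < 0.05).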

[2] = target: T1, Oxysterols receptor LXR-beta (Homo sapiens, UniProt P55055); test: Agonist activity at LXR-beta in human whole blood assessed as ABCA1 gene induction by measuring ABCA1 mRNA level after 4 hrs by SYBR-Green dye-based Q-PCR analysis; format: tissue-based
T1 sequence (P55055 whole entry): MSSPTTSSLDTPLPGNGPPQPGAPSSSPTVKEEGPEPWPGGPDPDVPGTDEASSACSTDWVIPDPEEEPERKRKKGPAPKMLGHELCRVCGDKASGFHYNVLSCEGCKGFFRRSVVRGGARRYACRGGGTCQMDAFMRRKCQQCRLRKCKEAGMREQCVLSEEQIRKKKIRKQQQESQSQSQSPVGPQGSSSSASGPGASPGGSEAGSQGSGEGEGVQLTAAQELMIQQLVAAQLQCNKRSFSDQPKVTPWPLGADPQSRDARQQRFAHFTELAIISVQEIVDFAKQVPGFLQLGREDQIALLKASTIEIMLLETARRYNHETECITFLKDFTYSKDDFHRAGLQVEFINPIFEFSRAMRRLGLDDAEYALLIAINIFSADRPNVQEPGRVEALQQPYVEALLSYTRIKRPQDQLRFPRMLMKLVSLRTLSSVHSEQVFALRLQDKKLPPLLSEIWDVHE

[3] = target: T2, Oxysterols receptor LXR-beta (Homo sapiens) (UniProt P55055); test: Agonist activity at human LXR-beta expressed in African green monkey CV1 cells measured after 18 to 20 hrs by luciferase reporter gene assay relative to pan agonist 1-(2,4-difluorobenzyl)-2-oxo-6-(4-phenoxyphenyl)-4-(trifluoromethyl)-1,2-dihydropyridine-3-carbonitrile; format: cell-based; conditions: CV-1
T2 sequence (whole entry): T1 sequence (P55055 whole entry)

[4] = target: Retinoic acid receptor RXR-alpha/oxysterols receptor LXR-beta (Homo sapiens, UniProt P55055); test: Displacement of [3H]-24,25-epoxycholesterol from human LXRbeta/RXRalpha expressed in baculovirus infected Sf9 cells by scintillation proximity analysis
Sequence of Retinoic acid receptor RXR-alpha/oxysterols receptor LXR-beta (P19793 whole entry, one chain of several): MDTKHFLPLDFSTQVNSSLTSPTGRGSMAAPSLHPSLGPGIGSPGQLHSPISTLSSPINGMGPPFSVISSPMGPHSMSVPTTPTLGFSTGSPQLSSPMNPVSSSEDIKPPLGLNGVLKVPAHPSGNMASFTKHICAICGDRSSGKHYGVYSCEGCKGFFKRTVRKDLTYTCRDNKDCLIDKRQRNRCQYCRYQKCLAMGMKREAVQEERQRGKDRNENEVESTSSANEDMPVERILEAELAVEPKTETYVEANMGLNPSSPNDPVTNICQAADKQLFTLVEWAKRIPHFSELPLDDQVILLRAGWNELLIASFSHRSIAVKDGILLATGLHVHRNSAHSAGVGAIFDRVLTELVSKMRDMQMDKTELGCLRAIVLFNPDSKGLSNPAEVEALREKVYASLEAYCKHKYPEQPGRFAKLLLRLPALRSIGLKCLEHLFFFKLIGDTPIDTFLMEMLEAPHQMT
Summary of the method: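 Binding affinity measured using full-length LXRα–RXRα and LXRβ–RXRα heterodimers.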

[5] = Plasma concentration in cynomolgus monkey at 0.3 mg/kg, po qd administered via gavage for 14 days measured after 5 hrs of last-dose by LC/MS/MS analysis; format: ADME, organism-based, Macaca fascicularis; summary of the method: as §1
[6] = target: T2, Oxysterols receptor LXR-beta (Homo sapiens); test: (§2) Agonist activity at LXR-beta in human whole blood assessed as ABCG1 gene induction by measuring ABCA1 mRNA level after 4 hrs by SYBR-Green dye-based Q-PCR analysis relative to pan agonist 2-(4-(5-(5-cyano-1-(2,4-difluorobenzyl)-6-oxo-4-(trifluoromethyl)-1,6-dihydropyridin-2-yl)thiophen-2-yl)-3-methylphenyl)acetic acid; format: tissue-based
[7] = Plasma concentration in cynomolgus monkey at 0.1 mg/kg, po qd administered via gavage for 14 days measured after 5 hrs of last-dose by LC/MS/MS analysis; format: ADME, organism-based, Macaca fascicularis; summary of the method: as §1
[8] = target: T2, Oxysterols receptor LXR-beta (Homo sapiens); test: as §2, with “ABCA1” for “ABCG1”; format: tissue-based
Macaca fascicularis = organism: Macaca fascicularis; test: Agonist activity at LXR-beta in cynomolgus monkey whole blood assessed as ABCA1 gene induction by measuring ABCA1 mRNA level after 4 hrs by SYBR-Green dye-based Q-PCR analysis relative to control; format: tissue-based
[9] = Effect on plasma triglyceride level in cynomolgus monkey at 0.1 mg/kg, po qd administered via gavage for 14 days measured after 24 hrs of last-dose relative to base line; format: ADME, organism-based, Macaca fascicularis; conditions: in vivo
Summary of the method: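 Cynomolgus monkeys dosed for 14 days, with groups at 0.1, 0.3 and 1 mg/kg. Plasma triglycerides expressed as percent change over baseline, with significance by ANOVA. Plasma drug exposure sampled 5 h post-dose. ABCG1 induction in blood cells monitored in the same animals.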

CC(C)(O)c1cn(-c2ccc(-c3cc(F)c(CO)c(S(C)(=O)=O)c3)cc2F)c(C(C)(C)c2c(Cl)cccc2Cl)n1 [BMS-852927]
concentration at 5 h [1]: 57 nM | EC50 [2]: 9 nM | Efficacy [3]: 88% | Ki [4]: 12 nM | concentration at 5 h [5]: 22 nM | Efficacy [6]: 26% | concentration at 5 h [7]: 7.5 nM | Efficacy [8]: 26% | Efficacy (Macaca fascicularis): 32% | Activity [9]: 20%
